Experimental data: ChEMBL document CHEMBL1159018, “(-)-agelasidine C and (-)-agelasidine D, two new hypotaurocyamine diterpenoids from the Caribbean sea sponge Agelas clathrodes” (J Nat Prod, 1992)
Converted amounts (≈) assume the structure as drawn. The source made the active and inactive calls. The calls are words filed in the database; no cut-off is given here.

Experiments:
[1] = Cytotoxicity against CHOK1 cells; assay type: cell-based, Cricetulus griseus; settings: chinese hamster, CHO-K1 cells; read-out: ED50 (the source's name)
Method in brief: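 CHO-K1 cell growth inhibition, reported as ED50 in µg/ml.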

Klebsiella pneumoniae [2] = assay: Antimicrobial activity against Klebsiella pneumoniae by standard disk assay; assay type: functional, organism-based
Method in brief: (§1)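 Tested at one concentration only, 1.9 mg/ml.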

Proteus vulgaris [3] = assay: Antimicrobial activity against Proteus vulgaris by standard disk assay; assay type: functional, organism-based; method in brief: as §1
Staphylococcus aureus [4] = assay: Antimicrobial activity against Staphylococcus aureus by standard disk assay; assay type: functional, organism-based; method in brief: as §1
Hafnia alvei = assay: Antimicrobial activity against Hafnia alvei by standard disk assay; assay type: functional, organism-based
Escherichia coli = assay: Antimicrobial activity against Escherichia coli by standard disk assay; assay type: functional, organism-based
Proteus vulgaris [5] = assay: Antimicrobial activity against Proteus vulgaris at 1.9 mg/ml by standard disk assay; assay type: functional, organism-based; method in brief: as §1
Klebsiella pneumoniae [6] = assay: Antimicrobial activity against Klebsiella pneumoniae at 1.9 mg/ml by standard disk assay; assay type: functional, organism-based; method in brief: as §1
Staphylococcus aureus [7] = assay: Antimicrobial activity against Staphylococcus aureus at 1.9 mg/ml by standard disk assay; assay type: functional, organism-based; method in brief: as §1

| SMILES | CC50 [1] [µg/mL] | Activity (Klebsiella pneumoniae [2]) | Activity (Proteus vulgaris [3]) | Activity (Staphylococcus aureus [4]) | Activity (Hafnia alvei) | Activity (Escherichia coli) | Activity (Proteus vulgaris [5]) | Activity (Klebsiella pneumoniae [6]) | Activity (Staphylococcus aureus [7]) |
| --- | --- | --- | --- | --- | --- | --- | --- | --- | --- |
| CC1=CCC[C@H](C)[C@@]1(C)CC/C(C)=C/CC/C(=C/CS(=O)(=O)CCNC(=N)N)CO | 2.21 (≈ 5.03 µM) | Active | Active | Active | Active | Active | – | – | – |
| CC1=CCC[C@H](C)[C@@]1(C)CC/C(C)=C/CC/C(C)=C/CS(=O)(=O)CCNC(=N)N | 5.7 (≈ 13.5 µM) | – | – | – | – | – | Active | Active | Active |
